Laboratory results published in ChEMBL document CHEMBL3046705, “Design and synthesis of benzoylphenylureas with fluorinated substituents on the aniline ring as insect growth regulators” (2011).

Assays:
Type in all cases: functional
Mythimna separata [1] = assay: Insecticidal activity against fourth-instar larval stage of Mythimna separata (Oriental armyworm) infested drug-pretreated corn leaves assessed as mortality at 100 mg/l at 25 +/-1 degC after 4 days
Culex pipiens pallens [2] = assay: Insecticidal activity against fourth-instar larval stage of Culex pipiens pallens (mosquito) assessed as mortality at 0.025 mg/l at 25 +/-1 degC after 8 days; conditions: 192 h
In short: (§1)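 Larvicidal test against mosquito larvae followed a previously reported procedure. Test solutions were made by dissolving each compound in acetone and adding distilled water to give the series of concentrations.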

Mythimna separata [3] = assay: Insecticidal activity against fourth-instar larval stage of Mythimna separata (Oriental armyworm) infested drug-pretreated corn leaves assessed as mortality at 200 mg/l at 25 +/-1 degC after 4 days
Culex pipiens pallens [4] = assay: Insecticidal activity against fourth-instar larval stage of Culex pipiens pallens (mosquito) assessed as mortality at 0.1 mg/l at 25 +/-1 degC after 8 days; conditions: 192 h; in short: as §1
Mythimna separata [5] = assay: Insecticidal activity against fourth-instar larval stage of Mythimna separata (Oriental armyworm) infested drug-pretreated corn leaves assessed as mortality at 50 mg/l at 25 +/-1 degC after 4 days
Culex pipiens pallens [6] = assay: Insecticidal activity against fourth-instar larval stage of Culex pipiens pallens (mosquito) assessed as mortality at 0.05 mg/l at 25 +/-1 degC after 8 days; conditions: 192 h; in short: as §1
Culex pipiens pallens [7] = assay: Insecticidal activity against fourth-instar larval stage of Culex pipiens pallens (mosquito) assessed as mortality at 0.25 mg/l at 25 +/-1 degC after 8 days; conditions: 192 h; in short: as §1
Mythimna separata [8] = assay: Insecticidal activity against fourth-instar larval stage of Mythimna separata (Oriental armyworm) infested drug-pretreated corn leaves assessed as mortality at 5 mg/l at 25 +/-1 degC after 4 days
Mythimna separata [9] = assay: Insecticidal activity against fourth-instar larval stage of Mythimna separata (Oriental armyworm) infested drug-pretreated corn leaves assessed as mortality at 1 mg/l at 25 +/-1 degC after 4 days
Mythimna separata [10] = assay: Insecticidal activity against fourth-instar larval stage of Mythimna separata (Oriental armyworm) infested drug-pretreated corn leaves assessed as mortality at 2.5 mg/l at 25 +/-1 degC after 4 days
Culex pipiens pallens [11] = assay: Insecticidal activity against fourth-instar larval stage of Culex pipiens pallens (mosquito) assessed as mortality at 2 mg/l at 25 +/-1 degC after 8 days; conditions: 192 h; in short: as §1
Mythimna separata [12] = assay: Insecticidal activity against fourth-instar larval stage of Mythimna separata (Oriental armyworm) infested drug-pretreated corn leaves assessed as mortality at 10 mg/l at 25 +/-1 degC after 4 days
Mythimna separata [13] = assay: Insecticidal activity against fourth-instar larval stage of Mythimna separata (Oriental armyworm) infested drug-pretreated corn leaves assessed as mortality at 25 mg/l at 25 +/-1 degC after 4 days
Culex pipiens pallens [14] = assay: Insecticidal activity against fourth-instar larval stage of Culex pipiens pallens (mosquito) assessed as mortality at 0.005 mg/l at 25 +/-1 degC after 8 days; conditions: 192 h; in short: as §1
Culex pipiens pallens [15] = assay: Insecticidal activity against fourth-instar larval stage of Culex pipiens pallens (mosquito) assessed as mortality at 0.01 mg/l at 25 +/-1 degC after 8 days; conditions: 192 h; in short: as §1
Culex pipiens pallens [16] = assay: Insecticidal activity against fourth-instar larval stage of Culex pipiens pallens (mosquito) assessed as mortality at 0.0025 mg/l at 25 +/-1 degC after 8 days; conditions: 192 h; in short: as §1

Compound	mortality at 0.025 µg/mL (Culex pipiens pallens [2]) [%]	mortality at 0.1 µg/mL (Culex pipiens pallens [4]) [%]	mortality at 50 µg/mL (Mythimna separata [5]) [%]	mortality at 0.05 µg/mL (Culex pipiens pallens [6]) [%]	mortality at 5 µg/mL (Mythimna separata [8]) [%]	mortality at 1 µg/mL (Mythimna separata [9]) [%]	mortality at 2.5 µg/mL (Mythimna separata [10]) [%]	mortality at 10 µg/mL (Mythimna separata [12]) [%]	mortality at 0.005 µg/mL (Culex pipiens pallens [14]) [%]	also measured
O=C(NC(=O)c1c(F)cccc1F)Nc1ccc(OCC=C(Cl)Cl)cc1	60	100	60	70						mortality at 100 µg/mL (Mythimna separata [1]): 80%; mortality at 200 µg/mL (Mythimna separata [3]): 90%
O=C(NC(=O)c1c(F)cccc1F)Nc1ccc(COC(C(F)(F)F)C(F)(F)F)cc1		80	0	30						mortality at 100 µg/mL (Mythimna separata [1]): 10%; mortality at 0.25 µg/mL (Culex pipiens pallens [7]): 100%; mortality at 200 µg/mL (Mythimna separata [3]): 40%
O=C(NC(=O)c1c(F)cccc1F)Nc1ccc(OC(C(F)(F)F)C(F)(F)F)cc1	70	100		80	90	0	80			
O=C(NC(=O)c1c(F)cccc1F)Nc1ccc(COc2cc(Cl)c(OC(F)(F)C(F)F)c(Cl)c2)cc1					10			40		mortality at 2 µg/mL (Culex pipiens pallens [11]): 0%; mortality at 25 µg/mL (Mythimna separata [13]): 100%
O=C(NC(=O)c1c(F)cccc1F)Nc1ccc(Oc2cc(Cl)c(OC(F)(F)C(F)F)c(Cl)c2)c(Cl)c1	100		100					60	30	mortality at 0.01 µg/mL (Culex pipiens pallens [15]): 80%; mortality at 25 µg/mL (Mythimna separata [13]): 90%
O=C(NC(=O)c1c(F)cccc1F)Nc1ccc(Oc2cc(Cl)c(OC(F)(F)C(F)F)c(Cl)c2)cc1						0	100		100	mortality at 0.0025 µg/mL (Culex pipiens pallens [16]): 50%
O=C(NC(=O)c1c(F)cccc1F)Nc1ccc(C(F)(C(F)(F)F)C(F)(F)F)cc1					100	0	90		90	mortality at 0.0025 µg/mL (Culex pipiens pallens [16]): 80%; mortality at 0.01 µg/mL (Culex pipiens pallens [15]): 100%
O=C(NC(=O)c1c(F)cccc1F)Nc1cc(Cl)c(OC(F)(F)C(F)F)c(Cl)c1 [HEXAFLUMURON]								80		mortality at 0.25 µg/mL (Culex pipiens pallens [7]): 100%
